Measurements from different studies.
Target: Serine/threonine-protein kinase 4 (STK4, Homo sapiens, UniProt Q13043)
Sequence (Q13043 1-487, as in one of the studies): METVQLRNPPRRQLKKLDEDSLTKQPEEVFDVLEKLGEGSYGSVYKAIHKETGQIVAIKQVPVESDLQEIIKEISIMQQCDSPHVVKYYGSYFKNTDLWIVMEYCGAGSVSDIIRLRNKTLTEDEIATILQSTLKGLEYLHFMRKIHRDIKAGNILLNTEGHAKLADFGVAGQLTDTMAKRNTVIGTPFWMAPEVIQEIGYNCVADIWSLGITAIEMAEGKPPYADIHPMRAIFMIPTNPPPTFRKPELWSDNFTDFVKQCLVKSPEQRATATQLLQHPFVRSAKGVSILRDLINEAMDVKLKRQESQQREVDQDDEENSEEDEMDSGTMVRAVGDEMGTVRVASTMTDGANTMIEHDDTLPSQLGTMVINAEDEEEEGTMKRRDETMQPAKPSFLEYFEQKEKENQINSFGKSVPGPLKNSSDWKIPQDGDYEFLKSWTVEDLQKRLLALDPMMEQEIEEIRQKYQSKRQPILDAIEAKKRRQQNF

CC/C(=N\NC(=O)NCc1cccc(O)c1)c1ccc(O)c(C)c1O — inhibition (enzyme activity; inhibitor; 0.1 µM): -0.7%
Cn1c2c(c3ccccc31)C(C#N)C(C)(C)NC2=O (stereo not drawn) — ΔTm (thermal stability; DSF; 10 µM): 0.2 °C
CC(C)c1ccc(NC(=O)c2cccs2)c(-c2nc3ccccc3[nH]c2=O)c1 — activity vs control (enzyme activity; inhibitor; 1 µM): 118%
Cc1cnc(NC2CCOCC2)nc1-n1cnc(C(=O)NC(CN)c2cc(F)cc(Cl)c2)c1 (stereo not drawn) — remaining activity (enzyme activity; inhibitor; radiometric; 1 µM): 103%
O=C(Nc1ccc(Oc2ccc(F)cc2)cc1)N1CCc2ncccc2[C@H]1c1ccc(F)cc1 — remaining binding (cell-free assay; competition with immobilised ligand; 1 µM): 99%
CN1CCC2(CC1)NC(=O)c1c(c3ccc(Cl)c(Cl)c3n1C)C2C#N (racemic) — ΔTm (thermal stability; DSF; 10 µM): 0 °C
Cc1c(NC(=O)c2cc(C(N)=O)nc3cc(F)ccc23)c(C(F)(F)F)nn1Cc1ccc(C(C)(C)C)cc1 — remaining binding (cell-free assay; competition with immobilised ligand; 1 µM): 95%
Cc1ccc(Nc2nccc(N(C)c3ccc4c(C)n(C)nc4c3)n2)cc1S(N)(=O)=O — inhibition (enzyme activity; inhibitor; 0.3 µM): 1%
CN1CC(Oc2cnc(C#N)cc2-c2ccn3nc(NC(=O)C4CC4)cc3c2)C1 — inhibition (enzyme activity; inhibitor; 1 µM): -5%
CC(C)(C)c1nc2c(s1)c1nc(N)ncc1c1ccc(NS(=O)(=O)c3c(F)cccc3F)c(F)c12 — remaining activity (enzyme activity; inhibitor; radiometric; 1 µM): 86%
COc1cc2ncnc(Nc3ccc(Oc4ccccc4)c(C)c3C)c2cc1OC — inhibition (enzyme activity; inhibitor; 1 µM): -7%
CNC(=O)c1cc(Oc2ccc(NC(=O)Nc3ccc(Cl)c(C(F)(F)F)c3)cc2)ccn1 — inhibition (enzyme activity; inhibitor; 10 µM): 3%
Cc1cc(C)c(-n2ccn3nc(-c4cccnc4)cc23)cc1NC(=O)c1cc(C#N)cc(S(F)(F)(F)(F)F)c1 — remaining binding (cell-free assay; competition with immobilised ligand; 0.1 µM): 88.5%
O=C(Nc1cnn(-c2csc(C(=O)NC3COC3)c2)c1)Nc1c(F)cccc1Cl — remaining activity (enzyme activity; inhibitor; 5 µM): 96.6%
O=C1NC(=O)c2cc(Nc3ccc(F)cc3)c(Nc3ccc(F)cc3)cc21 — remaining signal (cell-free assay; 0.5 µM): 101%
Cn1c2c(c3ccc(Cl)c(Cl)c31)C(C#N)C(C)(C)NC2=O (stereo not drawn) — ΔTm (thermal stability; DSF; 10 µM): -0.4 °C
COc1cccc2c(NCc3ccccc3)nc(-n3c(N)nc4ccccc43)nc12 — inhibition (target engagement in cells; inhibitor; chemoproteomics; 20 mM): 6.2%
Cc1cc(-n2nc(Cc3cc(F)cc(C(F)(F)F)c3)nc2C)ccc1C(N)=O — remaining binding (cell-free assay; competition with immobilised ligand; 1 µM): 100%
Nc1ncnc2occ(-c3ccc(NC(=O)Nc4cc(C(F)(F)F)ccc4F)cc3)c12 — remaining signal (cell-free assay; inhibitor; 20 µM): 2.1%
CC(C)(O)[C@H]1CC[C@H](Nc2ccc3ncc(-c4cccc(C(F)(F)F)c4)n3n2)CC1 — remaining activity (enzyme activity; inhibitor; 1 µM): 90.8%
Cn1nc(C(=O)NCc2ccc(C(=O)O)cc2)cc1-c1ccc2[nH]ccc2c1 — remaining binding (cell-free assay; competition with immobilised ligand; 0.1 µM): 80%
Cc1ccc(NC(=O)c2ccc(C)c(C(F)(F)F)c2)cc1C#Cc1nn(C2CCC(O)CC2)c2ncnc(N)c12 (stereo not drawn) — remaining signal (cell-free assay; 10 µM): 109%
Nc1cnc(N2CCc3cc(S(=O)(=O)Nc4c(F)cc(Cl)cc4F)cc(N4CCCC4=O)c32)nc1 — remaining binding (cell-free assay; competition with immobilised ligand; 1 µM): 100%
C[C@@H]1CCN(C(=O)CC#N)C[C@@H]1N(C)c1ncnc2[nH]ccc12 — remaining signal (cell-free assay; inhibitor; 0.5 µM): 95.5%
Cn1c2c(Cl)c(Cl)ccc2c2cc[nH]c(=O)c21 — ΔTm (thermal stability; DSF; 10 µM): 0.8 °C
O=C(N1CCS(=O)(=O)CC1)N1C[C@H](c2ccc(OC(F)(F)F)cc2)C[C@H](c2nc(C3CC3)no2)C1 — remaining binding (cell-free assay; competition with immobilised ligand; 1 µM): 100%
CS(=O)(=O)CCNCc1ccc(-c2ccc3ncnc(Nc4ccc(OCc5cccc(F)c5)c(Cl)c4)c3c2)o1 — remaining signal (cell-free assay; 0.5 µM): 99.4%
Cn1c2c(c3ccc(Cl)c(Cl)c31)C(C#N)C1(CCOCC1)NC2=O (stereo not drawn) — ΔTm (thermal stability; DSF; 10 µM): -0.4 °C
Cc1ccc(C(=O)Nc2ccc(CN3CCN(C)CC3)c(C(F)(F)F)c2)cc1C#Cc1cnc2cccnn12 — remaining activity (enzyme activity; inhibitor; 23.5 nM): 100%
Cc1nccc(COC(=O)N2C[C@@H]3[C@@H](CNC(=O)c4ccc5[nH]nnc5c4)[C@@H]3C2)n1 — remaining binding (cell-free assay; competition with immobilised ligand; 1 µM): 100%
